From ChEMBL document CHEMBL1152997, “Prevalence of and molecular basis for tuberculosis drug resistance in the Republic of Georgia: validation of a QIAplex system for detection of drug resistance-related mutations” (2008) come the findings set out here.

Common to all, as to format: functional
The subject of assay [1] is Mycobacterium tuberculosis. Briefly: Antimycobacterial activity against Mycobacterium tuberculosis clinical isolates from tuberculosis patient assessed as percent resistant isolates at 2 ug/ml by absolute-concentration method. A digest of the protocol: (§1)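 Consecutive clinical M. tuberculosis isolates (196), Tbilisi, Jan–Mar 2006, primary culture on Lowenstein-Jensen medium. Suspension adjusted to 1 McFarland in sterile saline. 0.2 ml was plated onto drug-containing solid medium: a 10-fold dilution series for the 2, 4 and 40 µg/ml media, and a 100-fold dilution for the 0.2 µg/ml medium. Incubation at 37°C, 5–10% CO2, 28 days.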

The subject of assay [2] is Mycobacterium tuberculosis. Briefly: Antimycobacterial activity against Mycobacterium tuberculosis clinical isolates from tuberculosis patient assessed as percent resistant isolates at 0.2 ug/ml by absolute-concentration method. A digest of the protocol: as §1
The subject of assay [3] is Mycobacterium tuberculosis. Description: Antimycobacterial activity against Mycobacterium tuberculosis clinical isolates from tuberculosis patient assessed as percent resistant isolates at 40 ug/ml by absolute-concentration method. A digest of the protocol: as §1
The test system of assay [4] is Mycobacterium tuberculosis. Description: Antimycobacterial activity against Mycobacterium tuberculosis clinical isolates from tuberculosis patient assessed as percent resistant isolates at 4 ug/ml by absolute-concentration method. In outline:
as §1

On to `CC[C@@H](CO)NCCN[C@@H](CC)CO` [ETHAMBUTOL], for which the Activity in assay [1] is 2.6%.
`NNC(=O)c1ccncc1` [ISONIAZID]: the Activity in assay [2] was 20.9%.
In the case of `CO[C@H]1/C=C/O[C@@]2(C)Oc3c(C)c(O)c4c(O)c(c(/C=N/N5CCN(C)CC5)c(O)c4c3C2=O)NC(=O)/C(C)=C\C=C\[C@H](C)[C@H](O)[C@@H](C)[C@@H](O)[C@@H](C)[C@H](OC(C)=O)[C@@H]1C` [RIFAMPIN], the Activity in assay [3] worked out at 9.2%.
For the molecule `CN[C@@H]1[C@H](O[C@H]2[C@H](O[C@H]3[C@H](O)[C@@H](O)[C@H](N=C(N)N)[C@@H](O)[C@@H]3N=C(N)N)O[C@@H](C)[C@]2(O)C=O)O[C@@H](CO)[C@H](O)[C@H]1O` [STREPTOMYCIN], the Activity in assay [4] came to 25%.
